# System: HSC-2
# Test: Cytotoxicity against human HSC2 cells after 24 hrs by MTT assay
# Format: functional
# Conditions: HSC-2, 24 h, read-out: LD50 (the source's name)
# In short: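 HSC-2 oral squamous carcinoma cells grown as monolayers in DMEM with 10% heat-inactivated FBS, 37 °C, 5% CO2. Seeded at 6 × 10^3 cells/well, incubated 24 h, washed, then exposed to compounds for 24 h. MTT (0.2 mg/mL) for 4 h, DMSO lysis, absorbance at 540 nm. LD50 (50% reduction in viable cells) read from dose-response curve.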
row,SMILES,CC50 [µg/mL]
1,CC(=O)C1=CC[C@H]2[C@@H]3CC=C4C[C@@H](O[C@@H]5O[C@H](CO)[C@H](O[C@@H]6O[C@H](CO)[C@@H](O)[C@H](O[C@@H]7OC[C@@H](O)[C@H](O)[C@H]7O)[C@H]6O[C@@H]6O[C@H](CO)[C@@H](O)[C@H](O[C@@H]7O[C@H](CO)[C@@H](O)[C@H](O)[C@H]7O)[C@H]6O)[C@H](O)[C@H]5O)[C@H](O)C[C@]4(C)[C@H]3CC[C@]12C,192
2,CC(=O)[C@H]1[C@@H](OC(=O)CC[C@@H](C)CO[C@@H]2O[C@H](CO)[C@@H](O)[C@H](O)[C@H]2O)C[C@H]2[C@@H]3CC=C4C[C@@H](O[C@@H]5O[C@H](CO)[C@H](O[C@@H]6O[C@H](CO)[C@@H](O)[C@H](O[C@@H]7OC[C@@H](O)[C@H](O)[C@H]7O)[C@H]6O[C@@H]6O[C@H](CO)[C@@H](O)[C@H](O[C@@H]7O[C@H](CO)[C@@H](O)[C@H](O)[C@H]7O)[C@H]6O)[C@H](O)[C@H]5O)[C@H](O)C[C@]4(C)[C@H]3CC[C@@]21C,> 300
3,C[C@@H]1CC[C@@]2(OC1)O[C@H]1C[C@H]3[C@@H]4CC=C5C[C@@H](O[C@@H]6O[C@H](CO)[C@H](O[C@@H]7O[C@H](CO)[C@@H](O)[C@H](O[C@@H]8OC[C@@H](O)[C@H](O)[C@H]8O)[C@H]7O[C@@H]7O[C@H](CO)[C@@H](O)[C@H](O[C@@H]8O[C@H](CO)[C@@H](O)[C@H](O)[C@H]8O)[C@H]7O)[C@H](O)[C@H]6O)[C@H](O)C[C@]5(C)[C@H]4CC[C@]3(C)[C@H]1[C@@H]2C,2.7
4,C[C@@H]1C(=O)O[C@H]2C[C@H]3[C@@H]4CC=C5C[C@@H](O[C@@H]6O[C@H](CO)[C@H](O[C@@H]7O[C@H](CO)[C@@H](O)[C@H](O[C@@H]8OC[C@@H](O)[C@H](O)[C@H]8O)[C@H]7O[C@@H]7O[C@H](CO)[C@@H](O)[C@H](O[C@@H]8O[C@H](CO)[C@@H](O)[C@H](O)[C@H]8O)[C@H]7O)[C@H](O)[C@H]6O)[C@H](O)C[C@]5(C)[C@H]4CC[C@]3(C)[C@H]21,> 300
5,CO[C@]1(CC[C@@H](C)CO[C@@H]2O[C@H](CO)[C@@H](O)[C@H](O)[C@H]2O)O[C@H]2C[C@H]3[C@@H]4CC=C5C[C@@H](O[C@@H]6O[C@H](CO)[C@H](O[C@@H]7O[C@H](CO)[C@@H](O)[C@H](O[C@@H]8OC[C@@H](O)[C@H](O)[C@H]8O)[C@H]7O[C@@H]7O[C@H](CO)[C@@H](O)[C@H](O[C@@H]8O[C@H](CO)[C@@H](O)[C@H](O)[C@H]8O)[C@H]7O)[C@H](O)[C@H]6O)[C@H](O)C[C@]5(C)[C@H]4CC[C@]3(C)[C@H]2[C@@H]1C,6.1
6,CC1=C(CC[C@@H](C)CO[C@@H]2O[C@H](CO)[C@@H](O)[C@H](O)[C@H]2O)O[C@H]2C[C@H]3[C@@H]4CC=C5C[C@@H](O[C@@H]6O[C@H](CO)[C@H](O[C@@H]7O[C@H](CO)[C@@H](O)[C@H](O[C@@H]8OC[C@@H](O)[C@H](O)[C@H]8O)[C@H]7O[C@@H]7O[C@H](CO)[C@@H](O)[C@H](O[C@@H]8O[C@H](CO)[C@@H](O)[C@H](O)[C@H]8O)[C@H]7O)[C@H](O)[C@H]6O)[C@H](O)C[C@]5(C)[C@H]4CC[C@]3(C)[C@@H]12,> 300
7,C/C(C(=O)CC[C@@H](C)CO[C@@H]1O[C@H](CO)[C@@H](O)[C@H](O)[C@H]1O)=C1/C(=O)C[C@H]2[C@@H]3CC=C4C[C@@H](O[C@@H]5O[C@H](CO)[C@H](O[C@@H]6O[C@H](CO)[C@@H](O)[C@H](O[C@@H]7OC[C@@H](O)[C@H](O)[C@H]7O)[C@H]6O[C@@H]6O[C@H](CO)[C@@H](O)[C@H](O[C@@H]7O[C@H](CO)[C@@H](O)[C@H](O)[C@H]7O)[C@H]6O)[C@H](O)[C@H]5O)[C@H](O)C[C@]4(C)[C@H]3CC[C@]12C,281
8,C/C(C(=O)CC[C@@H](C)CO[C@@H]1O[C@H](CO)[C@@H](O)[C@H](O)[C@H]1O)=C1/C(=O)C[C@H]2[C@@H]3CC=C4C[C@@H](O[C@@H]5O[C@H](CO)[C@H](O[C@@H]6O[C@H](CO)[C@@H](O)[C@H](O[C@@H]7OC[C@@H](O)[C@H](O)[C@H]7O)[C@H]6O[C@@H]6O[C@H](CO)[C@@H](O)[C@H](O)[C@H]6O)[C@H](O)[C@H]5O)[C@H](O)C[C@]4(C)[C@H]3CC[C@]12C,> 300
9,C[C@@H]1CC[C@@]2(OC1)O[C@H]1C[C@H]3[C@@H]4CC=C5C[C@@H](O[C@@H]6O[C@H](CO)[C@H](O[C@@H]7O[C@H](CO)[C@@H](O)[C@H](O[C@@H]8OC[C@@H](O)[C@H](O)[C@H]8O)[C@H]7O[C@@H]7O[C@H](CO)[C@@H](O)[C@H](O[C@@H]8O[C@H](CO)[C@@H](O)[C@H](O)[C@H]8O)[C@H]7O)[C@H](O)[C@H]6O)[C@H](O)C[C@]5(C)[C@H]4CC[C@]3(C)[C@@]1(O)[C@@H]2C,4.4
10,C[C@H]1CO[C@]2(C[C@@H]1O[C@@H]1O[C@H](CO)[C@@H](O)[C@H](O)[C@H]1O)O[C@H]1C[C@H]3[C@@H]4CC=C5C[C@@H](O[C@@H]6O[C@H](CO)[C@H](O[C@@H]7O[C@H](CO)[C@@H](O)[C@H](O[C@@H]8OC[C@@H](O)[C@H](O)[C@H]8O)[C@H]7O[C@@H]7O[C@H](CO)[C@@H](O)[C@H](O[C@@H]8O[C@H](CO)[C@@H](O)[C@H](O)[C@H]8O)[C@H]7O)[C@H](O)[C@H]6O)[C@H](O)C[C@]5(C)[C@H]4CC[C@]3(C)[C@H]1[C@@H]2C,> 300
11,COc1cccc2c1C(=O)c1c(O)c3c(c(O)c1C2=O)C[C@@](O)(C(=O)CO)C[C@@H]3O[C@H]1C[C@H](N)[C@H](O)[C@H](C)O1 [DOXORUBICIN],2.5

# Reference: ChEMBL document CHEMBL1150163, “Steroidal glycosides from the leaves of Cestrum nocturnum” (2002)
